High-throughput results as filed in PubChem.
Runt-SMMHC FRET: blocks binding of human RUNX1 Runt domain to CBFb-SMMHC | Q01196+Q13951 | Cerulean-Runt/Venus-CBFb-SMMHC FRET ratio 530/480, 1 h | inhibition, % at 20 µM | hit rate 0.74% among 220,000 | AID 1434;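 active means mean inhibition across duplicate retests at 20 µM reaching about 50%, limit read from the data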;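 further: inhibitors lower the FRET ratio by blocking Runt binding to CBFb-SMMHC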
Runt-CBFb FRET: inhibitors of human RUNX1 Runt domain binding to CBFb | hit rate 0.46% among 220,000 | Cerulean-Runt/Venus-CBFb FRET ratio 530/480, 1 h | Q01196+Q13951 | inhibition, % at 20 µM;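 active means inhibition over about 50% at 20 µM in the single-dose screen, limit read from the data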
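Measured by: fluorescence energy transfer, 422 nm excitation, 530/480 nm emission; Assay system: Cerulean-Runt domain; Medium: Tris pH 7.5 buffer with BSA; Measure: loss of energy transfer signal; Controls: 5 µM unlabeled CBFb as full-inhibition high control; Incubation: protein complex preformed 1 h, compound exposure 1 h, room temperature, dark.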
Hck-Nef inh: blocks Nef-activated human Hck kinase; AID 463187; inhibition, % at 20 µM; Recombinant Hck-YEEI plus Nef, Z-Lyte FRET kinase assay; P08631; hit rate 0.68% among 220,000;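 active means Hck-Nef kinase inhibition above about 50%, limit read from the data; inactive means inhibition below that limit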
RanGTP-Impb inh: inhibitors of RanGTP-importin-beta interaction, primary screen, biochemical, FRET, CFP-Ran, YFP-importin-beta, homogeneous. cell-free CFP-Ran/YFP-importin-beta FRET ratio. inhibition, % (test concentration not listed). hit rate 1.1% among 300,000. AID 2216;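 active means more than half of the replicate wells show a fall in the fluorescence ratio signal beyond about 16%, limit read from the data, passing the limit was not always enough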
RBBP9 inh: blocks human serine hydrolase RBBP9; recombinant RBBP9, FP-Rh probe fluorescence polarization; inhibition, % at 7.94 µM; hit rate 0.2% among 220,000;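 active means inhibition above the campaign mean of all tested compounds plus 3 SD, cut at about 14% in these data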
Target sequence (O75884 whole entry, looked up): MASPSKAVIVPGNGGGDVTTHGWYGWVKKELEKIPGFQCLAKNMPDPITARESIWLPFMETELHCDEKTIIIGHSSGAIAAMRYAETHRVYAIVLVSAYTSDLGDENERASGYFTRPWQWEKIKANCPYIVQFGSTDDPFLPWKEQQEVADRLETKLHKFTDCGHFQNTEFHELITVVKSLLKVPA
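Test system: recombinant human RBBP9. Quantity: 2.5 µM RBBP9 dispensing solution, before mixing. Detection: FP readout at 525/598 nm. Reagent: Serine-hydrolase probe FP-Rh, 375 nM pre-mixing. Measure: % inhibition. Control set: DMSO-treated enzyme wells and wells lacking RBBP9. Buffer or medium: Tris-NaCl-Pluronic buffer, pH 8.0. Times: preincubation 30 min plus labeling 45 min at 25 °C.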
M18AAP inhibitor: blocks P. falciparum M18 aspartyl aminopeptidase; recombinant PfM18AAP, H-Glu-NHMec fluorogenic cleavage; inhibition, % at 7.35 µM; hit rate 1.2% among 290,000;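 active means inhibition above the campaign mean inhibition over all tested compounds plus 3 SD, cut at about 28% in these data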
A number is an active result. Compounds with a hit are over-represented: about 2.9% of the library has one in this group of screens.

For CS/C(N)=N/N=C/c1cc(C)ccc1O the results were Runt-SMMHC FRET inactive, Runt-CBFb FRET inactive, Hck-Nef inh inactive, RanGTP-Impb inh inactive, RBBP9 inh inactive and M18AAP inhibitor inactive.
`O=C(Nc1cccc(-c2nc3ccccc3s2)c1)c1cc(=O)c2ccccc2o1` gave Runt-SMMHC FRET inactive, Runt-CBFb FRET inactive, Hck-Nef inh 53, RanGTP-Impb inh inactive, RBBP9 inh inactive and M18AAP inhibitor inactive.
Cc1ccc(-c2csc(NC(=O)c3cccc(C)c3)c2C(=O)O)cc1 was read as RanGTP-Impb inh inactive.
Screening CCCCC(CC)Cn1c(N)c(C#N)c2nc3ccccc3nc21 (stereo unspecified) returned Runt-SMMHC FRET 101, Runt-CBFb FRET inactive, Hck-Nef inh inactive, RanGTP-Impb inh 49, RBBP9 inh inactive and M18AAP inhibitor inactive.
Screening O=C1CCCC(O)=C1N=Nc1c(Cl)cc(C(F)(F)F)cc1Cl returned Runt-SMMHC FRET inactive, Runt-CBFb FRET inactive, Hck-Nef inh inactive, RanGTP-Impb inh inactive, RBBP9 inh inactive and M18AAP inhibitor 28.
For COCCNC(=O)c1cnn2c(C(F)F)cc(-c3ccccc3)nc12 the results were Runt-SMMHC FRET inactive, Runt-CBFb FRET inactive, Hck-Nef inh inactive, RBBP9 inh inactive and M18AAP inhibitor inactive.
`CCOc1cccc(-c2nc3c(s2)CCc2onc(-c4cccc([N+](=O)[O-])c4)c2-3)c1` gave RanGTP-Impb inh inactive.
For CNC(=O)c1cc2c(=O)n3cc(C)ccc3nc2n(Cc2ccco2)c1=N the results were Runt-SMMHC FRET inactive and Runt-CBFb FRET 88.
For O=C(Nc1ccc2nc(-c3ccccn3)c(-c3ccccn3)nc2c1)N1CCOCC1 the results were Runt-SMMHC FRET inactive, Runt-CBFb FRET inactive, Hck-Nef inh inactive, RanGTP-Impb inh 19.8, RBBP9 inh inactive and M18AAP inhibitor inactive.
N#C/C(C(=O)Nc1ccc(Cl)cc1)=C(/S)Nc1ccccc1 was read as RanGTP-Impb inh inactive and M18AAP inhibitor 56.8.
`C(=N\Nc1nc2ccccc2[nH]1)/c1ccccc1` gave Hck-Nef inh inactive, RanGTP-Impb inh inactive, RBBP9 inh inactive and M18AAP inhibitor inactive.
`CCc1cc(=O)oc2c(C)c(O)c(CN(C)C)cc12` gave Runt-SMMHC FRET 62, Runt-CBFb FRET inactive, Hck-Nef inh inactive, RanGTP-Impb inh 38, RBBP9 inh inactive and M18AAP inhibitor inactive.
For O=C(Cc1ccccc1F)NC1CCCN(Cc2ccc(Cl)cc2)C1 (stereo unspecified) the results were RanGTP-Impb inh inactive and M18AAP inhibitor inactive.
For Cc1c(O)ccc2c(CN3CCOCC3)cc(=O)oc12 the results were RanGTP-Impb inh 53.4 and M18AAP inhibitor inactive.
Cc1ccc(CNC(=O)CCNS(=O)(=O)c2ccc3c(c2)c(=O)n(C)c(=O)n3C)cc1 was read as Runt-SMMHC FRET inactive, Runt-CBFb FRET inactive, Hck-Nef inh inactive, RanGTP-Impb inh inactive, RBBP9 inh inactive and M18AAP inhibitor inactive.
Screening CCCCC(=O)Nc1cccc(NC(=O)c2ccc(Br)o2)c1 returned Runt-SMMHC FRET inactive, Runt-CBFb FRET inactive, Hck-Nef inh inactive, RanGTP-Impb inh 38.0, RBBP9 inh inactive and M18AAP inhibitor inactive.
